Experimental data published in ChEMBL document CHEMBL1155880, “Slow self-activation enhances the potency of viridin prodrugs” (J Med Chem, 2008).

Tests used:
A549 [1] = assay: Cellular uptake in human A549 cells at 10 uM by FACS relative to initial rate; assay type: ADME, cell-based; details: a549, 10 µM
How it was run: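 A549 cells incubated with 10 μM NBD-labelled compound for varying times, then detached with trypsin and analysed by FACS. Fluorescence over time is expressed as relative cellular fluorescence: the geometric mean of exposed cells divided by the geometric mean of unexposed cells.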

[2] = Chemical stability assessed as half-times of wortmannin formation at pH 6.8 in phosphate buffer saline; assay type: physicochemical
How it was run: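 Compounds were incubated at 1.5 mM Wm equivalents in PBS, pH 6.8, 37°C. Wm (or NBD-Wm) formation was followed by reverse-phase C18 HPLC with methyl-4-hydroxybenzoate as internal standard. For NBD derivatives, 10% acetonitrile and 5% DMSO were added to keep the released product in solution. Half-lives of formation were derived from this.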

A549 [3] = assay: Antiproliferative activity against human A549 cells after 48 hrs by SRB method; assay type: functional, cell-based; details: A549, 48 h

Drug uptake (A549 [1])	Activity [2] [h]	SMILES	IC50 (A549 [3]) [µM]
1	2.3	COC[C@H]1OC(=O)/C(=C\N(C)c2ccncc2)C2=C(O)C(=O)C3=C([C@H](OC(C)=O)C[C@]4(C)C(=O)CC[C@@H]34)[C@]21C	9.86
	8.7	COC[C@H]1OC(=O)/C(=C\N(C)CCCCCC(=O)O)C2=C(O)C(=O)C3=C([C@H](OC(C)=O)C[C@]4(C)C(=O)CC[C@@H]34)[C@]21C	0.96
		COC[C@H]1OC(=O)c2coc3c2[C@@]1(C)C1=C(C3=O)[C@@H]2CCC(=O)[C@@]2(C)C[C@H]1OC(C)=O [WORTMANNIN]	11.4
1.199	1.87	COC[C@H]1OC(=O)/C(=C\N(C)c2ccncc2)C2=C(O)C(=O)C3=C([C@H](OC(=O)CCCCN(C)c4ccc([N+](=O)[O-])c5nonc45)C[C@]4(C)C(=O)CC[C@@H]34)[C@]21C	9.99
0.0271	> 100	COC[C@H]1OC(=O)/C(=C\NCCCCCC(=O)O)C2=C(O)C(=O)C3=C([C@H](OC(=O)CCCCN(C)c4ccc([N+](=O)[O-])c5nonc45)C[C@]4(C)C(=O)CC[C@@H]34)[C@]21C	48.7
	> 100	COC[C@H]1OC(=O)/C(=C\NCCCCC(NC(C)=O)C(=O)O)C2=C(O)C(=O)C3=C([C@H](OC(C)=O)C[C@]4(C)C(=O)CC[C@@H]34)[C@]21C (stereo partly drawn)	29.8

SMILES	Drug uptake (A549 [1])	Activity [2] [h]	IC50 (A549 [3]) [µM]
COC[C@H]1OC(=O)/C(=C\N(C)CCCCCC(=O)O)C2=C(O)C(=O)C3=C([C@H](OC(=O)CCCCN(C)c4ccc([N+](=O)[O-])c5nonc45)C[C@]4(C)C(=O)CC[C@@H]34)[C@]21C	0.187	8	3.85
COC[C@H]1OC(=O)/C(=C\NCCCCC(=O)O)C2=C(O)C(=O)C3=C([C@H](OC(C)=O)C[C@]4(C)C(=O)CC[C@@H]34)[C@]21C		> 100	27.9
COC[C@H]1OC(=O)/C(=C\N2CCCC2C(=O)O)C2=C(O)C(=O)C3=C([C@H](OC(C)=O)C[C@]4(C)C(=O)CC[C@@H]34)[C@]21C (stereo partly drawn)		9.9	1.79
COC[C@H]1OC(=O)c2coc3c2[C@@]1(C)C1=C(C3=O)[C@@H]2CCC(=O)[C@@]2(C)C[C@H]1OC(=O)CCCCN(C)c1ccc([N+](=O)[O-])c2nonc12	1		12.2
